The term IC50 denotes the concentration needed to halve the response being measured. In general, MIC refers to the smallest concentration in the dilution series that meets the test's criterion for growth inhibition.

Consider nine molecules from ChEMBL document CHEMBL3085642, “Synthesis and evaluation of novel 4-nitropyrrole-based 1,3,4-oxadiazole derivatives as antimicrobial and anti-tubercular agents” (Eur J Med Chem, 2013).

One assay has as its system Vero. Description: Cytotoxicity against african green monkey Vero cells after 72 hrs by MTT assay. The assay is classed as cell-based. The conditions noted are these: Chlorocebus sabaeus. Summed up: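 Vero cells were exposed to compounds for 72 h. Viability was measured by cellular conversion of MTT into formazan (non-radioactive proliferation assay), and the cytotoxic concentration was reported as IC50.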
(Tetrazolium dyes change colour on reduction, which living cells bring about.)

For assay [1], the system named is Candida albicans. Description: Ratio of ampotericin-B MIC to compound MIC against Candida albicans. The assay is classed as functional.
For assay [2], the system named is Staphylococcus aureus. Description: Ratio of ciprofloxacin MIC to compound MIC against methicillin-susceptible Staphylococcus aureus ATCC 35556. Format: functional.
Assay [3] concerns Staphylococcus aureus. Nature of the assay: Ratio of ciprofloxacin MIC to compound MIC against Staphylococcus aureus ATCC 25923. The assay is classed as functional.
The subject of assay [4] is Mycobacterium tuberculosis. Nature of the assay: Antitubercular activity against Mycobacterium tuberculosis H37Rv after 7 days by resazurin microtitre assay. The assay is classed as functional. Conditions: 168 h.
The test system of assay [5] is Candida albicans. Description: Antifungal activity against Candida albicans after 48 hrs by two fold agar dilution method. Format: functional. Summed up: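 Two-fold serial dilutions in DMSO were tested against C. albicans by agar dilution. Cultures were incubated for 48 h at 35 °C and growth was monitored. MIC was taken as the lowest concentration (highest dilution) that arrested fungal growth.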

Assay [6] has as its system Staphylococcus aureus. Nature of the assay: Antibacterial activity against methicillin-resistant Staphylococcus aureus ATCC 43866 by broth dilution method. The assay is classed as functional.
In assay [7] the test system is Staphylococcus aureus. Description: Antibacterial activity against methicillin-susceptible Staphylococcus aureus ATCC 35556 by broth dilution method. Format: functional.
The next assay concerns Klebsiella pneumoniae. Description: Antibacterial activity against Klebsiella pneumoniae by two fold broth dilution method. The assay is classed as functional.
Assay [8] deals with Escherichia coli. Nature of the assay: Antibacterial activity against Escherichia coli ATCC 25922 by two fold broth dilution method. Format: functional. (In general: Broth dilution looks for growth in wells or tubes with falling amounts of substance.)
Assay [9] deals with Bacillus spizizenii. Nature of the assay: Antibacterial activity against Bacillus subtilis ATCC 6633 by two fold broth dilution method. The assay is classed as functional.
The test system of assay [10] is Staphylococcus aureus. Description: Antibacterial activity against Staphylococcus aureus ATCC 25923 by two fold broth dilution method. The assay is classed as functional.
Assay [11] relates to Escherichia coli. Nature of the assay: Ratio of ciprofloxacin MIC to compound MIC against Escherichia coli ATCC 25922. The assay is classed as functional.
The test system of assay [12] is Staphylococcus aureus. Description: Ratio of ciprofloxacin MIC to compound MIC against methicillin-resistant Staphylococcus aureus ATCC 43866. The assay is classed as functional.
The subject of assay [13] is Bacillus spizizenii. Description: Ratio of ciprofloxacin MIC to compound MIC against Bacillus subtilis ATCC 6633. Format: functional.

Converted amounts (≈) assume the structure as drawn.

`Cn1cc([N+](=O)[O-])cc1-c1nnc(-c2ccc(C#N)cc2)o1` yielded an IC50 in the assay on Vero of 315 µM. Moreover, the Ratio in the assay on Candida albicans [1], in the assay on Staphylococcus aureus [2] and with Staphylococcus aureus [3] was 2 each time. Moreover, the MIC in [4] came out at 84.6 µg/mL (≈ 287 µM); in the assay on Candida albicans [5] it was 1.56 µg/mL (≈ 5.28 µM); against Staphylococcus aureus [6], 1.56 µg/mL (≈ 5.28 µM); in the assay with Staphylococcus aureus [7], 0.39 µg/mL (≈ 1.32 µM); in the assay with Klebsiella pneumoniae, 12.5 µg/mL (≈ 42.3 µM); in the assay on Escherichia coli [8] it was 6.25 µg/mL (≈ 21.2 µM). The MIC against Bacillus spizizenii [9] came out at 1.56 µg/mL (≈ 5.28 µM); in the assay on Staphylococcus aureus [10], 0.78 µg/mL (≈ 2.64 µM).

Turning to `COc1cccc(OC)c1-c1nnc(-c2cc([N+](=O)[O-])cn2C)o1`, inhibition in the assay on Vero was half-maximal at 177 µM (IC50). Besides, the Ratio in the assay with Candida albicans [1], in the assay on Staphylococcus aureus [2] and in the assay on Staphylococcus aureus [3] was 2 in each case. Also, the MIC stood at 32 µg/mL (≈ 96.9 µM) in [4]; 1.56 µg/mL (≈ 4.72 µM) in the assay with Candida albicans [5]; 1.56 µg/mL (≈ 4.72 µM) against Staphylococcus aureus [6]; 0.39 µg/mL (≈ 1.18 µM) in the assay with Staphylococcus aureus [7]; 12.5 µg/mL (≈ 37.8 µM) against Klebsiella pneumoniae; 6.25 µg/mL (≈ 18.9 µM) with Escherichia coli [8]. For the same molecule, the MIC against Bacillus spizizenii [9] was determined as 1.56 µg/mL (≈ 4.72 µM); against Staphylococcus aureus [10] it was 0.78 µg/mL (≈ 2.36 µM).

With `COc1ccc(-c2nnc(-c3cc([N+](=O)[O-])cn3C)o2)cc1`, the IC50 in the assay on Vero was found to be 281 µM. The Ratio with Candida albicans [1], with Staphylococcus aureus [2] and with Staphylococcus aureus [3] was 2 throughout. For the same molecule, the MIC was 1.56 µg/mL (≈ 5.2 µM) against Candida albicans [5]; 1.56 µg/mL (≈ 5.2 µM) against Staphylococcus aureus [6]; 0.39 µg/mL (≈ 1.3 µM) in the assay with Staphylococcus aureus [7]; 12.5 µg/mL (≈ 41.6 µM) in the assay with Klebsiella pneumoniae; 6.25 µg/mL (≈ 20.8 µM) against Escherichia coli [8]; 1.56 µg/mL (≈ 5.2 µM) against Bacillus spizizenii [9]. Besides, the MIC in the assay on Staphylococcus aureus [10] came to 0.78 µg/mL (≈ 2.6 µM).

For the molecule `Cn1cc([N+](=O)[O-])cc1-c1nnc(-c2ccns2)o1`, the IC50 in the assay on Vero came out at 320 µM. Further, the Ratio in the assay on Candida albicans [1], in the assay with Staphylococcus aureus [2] and with Staphylococcus aureus [3] was 2 each time. Further, the MIC in the assay on Candida albicans [5] came out at 1.56 µg/mL (≈ 5.63 µM); with Staphylococcus aureus [6], 1.56 µg/mL (≈ 5.63 µM); in the assay with Staphylococcus aureus [7] it was 0.39 µg/mL (≈ 1.41 µM); in the assay with Klebsiella pneumoniae it was 12.5 µg/mL (≈ 45.1 µM); against Escherichia coli [8] it was 6.25 µg/mL (≈ 22.5 µM); against Bacillus spizizenii [9], 1.56 µg/mL (≈ 5.63 µM). For the same molecule, it took 0.78 µg/mL (≈ 2.81 µM) to inhibit growth against Staphylococcus aureus [10] (MIC).

`Cn1cc([N+](=O)[O-])cc1-c1nnc(-c2cccc([N+](=O)[O-])c2O)o1` came in with an IC50 in the assay on Vero of 269 µM. Moreover, the Ratio with Candida albicans [1], with Staphylococcus aureus [2] and in the assay on Staphylococcus aureus [3] was 2 in each case. Moreover, the MIC in the assay on Candida albicans [5] worked out at 1.56 µg/mL (≈ 4.71 µM); with Staphylococcus aureus [6], 1.56 µg/mL (≈ 4.71 µM); in the assay with Staphylococcus aureus [7] it was 0.39 µg/mL (≈ 1.18 µM); in the assay on Klebsiella pneumoniae it was 12.5 µg/mL (≈ 37.7 µM); with Escherichia coli [8], 3.12 µg/mL (≈ 9.43 µM); in the assay on Bacillus spizizenii [9], 1.56 µg/mL (≈ 4.71 µM). Moreover, 0.78 µg/mL (≈ 2.35 µM) was the least that counted as inhibitory against Staphylococcus aureus [10] (MIC).

Regarding `Cn1cc([N+](=O)[O-])cc1-c1nnc(-c2cc(-c3ccccc3)nc3ccc(Cl)cc23)o1`, the IC50 in the assay on Vero was found to be 328 µM. Also, the Ratio with Candida albicans [1], in the assay with Escherichia coli [11] and with Staphylococcus aureus [3] was 3 throughout. In addition, the MIC turned out to be 0.78 µg/mL (≈ 1.81 µM) in the assay with Candida albicans [5]; 1.56 µg/mL (≈ 3.61 µM) in the assay on Staphylococcus aureus [6]; 0.39 µg/mL (≈ 0.903 µM) in the assay on Staphylococcus aureus [7]; 12.5 µg/mL (≈ 28.9 µM) in the assay on Klebsiella pneumoniae; 0.39 µg/mL (≈ 0.903 µM) with Escherichia coli [8]; 1.56 µg/mL (≈ 3.61 µM) in the assay on Bacillus spizizenii [9]. In addition, the MIC with Staphylococcus aureus [10] came out at 0.39 µg/mL (≈ 0.903 µM).

In the assay with Vero, `Cn1cc([N+](=O)[O-])cc1-c1nnc(Cc2ccc(F)c3ccccc23)o1` had an IC50 of 119 µM. Moreover, the Ratio with Candida albicans [1], in the assay on Staphylococcus aureus [2] and with Staphylococcus aureus [3] was 2 in each case. The MIC in the assay on Candida albicans [5] was found to be 1.56 µg/mL (≈ 4.43 µM); with Staphylococcus aureus [6], 1.56 µg/mL (≈ 4.43 µM); in the assay with Staphylococcus aureus [7], 0.39 µg/mL (≈ 1.11 µM); against Klebsiella pneumoniae, 12.5 µg/mL (≈ 35.5 µM); against Escherichia coli [8], 6.25 µg/mL (≈ 17.7 µM); in the assay with Bacillus spizizenii [9], 1.56 µg/mL (≈ 4.43 µM). Moreover, in the assay with Staphylococcus aureus [10], the MIC was determined as 0.78 µg/mL (≈ 2.21 µM).

Turning to `Cn1cc([N+](=O)[O-])cc1-c1nnc(-c2ccco2)o1`, the IC50 in the assay on Vero came to 190 µM. Further, the Ratio in the assay on Candida albicans [1] and in the assay on Staphylococcus aureus [3] was 2 in each case. Besides, the MIC in assay [4] stood at 60.2 µg/mL (≈ 231 µM); in the assay with Candida albicans [5], 1.56 µg/mL (≈ 6 µM); in the assay on Staphylococcus aureus [6], 1.56 µg/mL (≈ 6 µM); in the assay on Staphylococcus aureus [7], 1.56 µg/mL (≈ 6 µM); in the assay on Klebsiella pneumoniae it was 50 µg/mL (≈ 192 µM); in the assay with Escherichia coli [8], 3.12 µg/mL (≈ 12 µM). In addition, the MIC in the assay with Bacillus spizizenii [9] turned out to be 1.56 µg/mL (≈ 6 µM); in the assay on Staphylococcus aureus [10], 0.78 µg/mL (≈ 3 µM).

In the assay with Vero, `Cn1cc([N+](=O)[O-])cc1-c1nnc(-c2ccc(Cl)cc2Cl)o1` showed an IC50 of 387 µM. In addition, the Ratio is on record as 2 in the assay on Candida albicans [1]; 2 with Staphylococcus aureus [12]; 2 with Staphylococcus aureus [2]; 2 in the assay with Bacillus spizizenii [13]; 3 in the assay on Staphylococcus aureus [3]. The MIC in assay [4] came out at 18.4 µg/mL (≈ 54.3 µM); against Candida albicans [5] it was 1.56 µg/mL (≈ 4.6 µM); in the assay on Staphylococcus aureus [6], 0.78 µg/mL (≈ 2.3 µM); in the assay with Staphylococcus aureus [7], 0.39 µg/mL (≈ 1.15 µM); against Klebsiella pneumoniae, 12.5 µg/mL (≈ 36.9 µM); against Escherichia coli [8], 1.56 µg/mL (≈ 4.6 µM). In addition, the values for the MIC against Bacillus spizizenii [9] and against Staphylococcus aureus [10] were 0.78 µg/mL (≈ 2.3 µM) and 0.39 µg/mL (≈ 1.15 µM), respectively.
